# This is a sample that favours compounds with a hit; in the whole collection about 2.9% have one here.
# CAL PDZ FP-1: blocks peptide binding to the human CAL PDZ domain | purified CAL PDZ, TMR-peptide fluorescence polarization, 1 h | inhibition, % at 24.9 µM | AID 602252 | 0.92% of 300,000 active;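 active means mean inhibition of at least 30% with at least half of replicates also reaching 30%; inconclusive means no clear call, values can overlap the other calls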;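 further: 0% = DMSO neutral control and 100% = excess unlabeled competitor peptide PRC23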
# S100A4 inh HTS: blocks human S100A4 binding to myosin IIA peptide. P26447. S100A4/TAMRA-MyoIIA peptide fluorescence polarization. inhibition, % at 10.7 µM. 0.14% of 360,000 active. AID 652163;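 active means mean inhibition of at least 70% across replicates, with every replicate also reaching that level; inconclusive means mean inhibition reaches 70% but some replicates fall short; inactive means mean inhibition below 70%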
# Target sequence (P26447 whole entry, looked up): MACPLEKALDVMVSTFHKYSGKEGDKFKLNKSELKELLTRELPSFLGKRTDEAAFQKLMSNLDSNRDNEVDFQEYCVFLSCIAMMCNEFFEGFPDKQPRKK
#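 Material: human S100A4 monomer with TAMRA-labelled myosin IIA peptide; buffer or medium: HEPES pH 7.2 with CaCl2, KCl, NaCl, DTT, Triton; compound dosing: one concentration per compound; schedule: 5 min incubation before reading; benchmarks: neutral control DMSO, positive control TFP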
# CAL PDZ FP-2: blocks peptide binding to human CAL PDZ domain. inhibition, % at 20 µM. 0.02% of 330,000 active. purified CAL PDZ, TMR-peptide fluorescence polarization, 1 h. Q9HD26;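 active means highest replicate inhibition of at least 40%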;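 further: plate controls were DMSO neutral control wells for no effect and unlabeled competitor peptide control wells for full effect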
#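 Material: tagged CAL PDZ protein CerCALP, purified; buffer or medium: sodium phosphate/NaCl buffer pH 7.4 with TCEP, IgG, Thesit; also added: fluorescent TMR peptide probe; schedule: 1 h incubation at room temperature before polarization reading; technique: fluorescence polarization from S- and P-plane intensities, G-factor corrected; control set: unlabelled peptide and DMSO controls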
# SIRT5 inh: inhibitors of human sirtuin-5 desuccinylase; inhibition, % at 15 µM; 1.1% of 330,000 active; AID 652115; Purified SirT5, succinyl-peptide AMC, trypsin-coupled fluorescence; in the data active means inhibition above about 15%; inconclusive means no clear call, values can overlap the other calls
# Target sequence (Q9NXA8 whole entry, looked up): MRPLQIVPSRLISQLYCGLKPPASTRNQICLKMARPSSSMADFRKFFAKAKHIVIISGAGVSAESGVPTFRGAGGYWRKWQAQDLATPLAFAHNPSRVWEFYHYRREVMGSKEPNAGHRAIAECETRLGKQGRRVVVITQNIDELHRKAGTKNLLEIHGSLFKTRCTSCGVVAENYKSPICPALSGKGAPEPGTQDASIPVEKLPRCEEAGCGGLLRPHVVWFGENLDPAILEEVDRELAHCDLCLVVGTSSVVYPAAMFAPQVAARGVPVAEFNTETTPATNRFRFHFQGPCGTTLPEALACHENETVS
# ERAP1 HTS inh: ERAP1 (human) enzyme inhibition. 0.15% of 340,000 active. inhibition, % at 10.7 µM. recombinant ERAP1, Leu-AMC fluorescence, 60 min. Q9NZ08;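 active means mean replicate inhibition of at least 30%, or all replicates individually reaching that 30% level; inactive means mean below 30% and not every replicate reaching it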;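 further: 0% = neutral control wells and 100% = L-leucinethiol positive control wells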
# DENV2 CPE rescue: protects cells from dengue virus 2 cytopathic effect; DENV2-infected cells, cytopathic effect rescue, plate reader; CPE inhibition, % at 9.99 µM; 1.7% of 350,000 active; AID 651640; in the data active means CPE inhibition above about 20%, passing the limit was not always enough; inconclusive means no clear call, values can overlap the other calls; tested in BHK-21 cells;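 further: 0% = median of neutral control wells and 100% = median of positive control wells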
# * hit, by the source's call; ? = inconclusive; nt = no result shown; + = active, no number; ! = a repeat was not active.
SMILES,CAL PDZ FP-1,S100A4 inh HTS,CAL PDZ FP-2,SIRT5 inh,ERAP1 HTS inh,DENV2 CPE rescue
COC(=O)C1C(c2ccc(C)cc2)CC2CCC1N2C (configuration not stated),nt,-2.7,nt,nt,-2.0,28.1*
COC(=O)[C@H]1[C@H](CO)[C@H]2Cn3c(cccc3=O)[C@@H]1N2CCc1ccccc1,nt,-6.3,nt,-4.4,0.4,0.7
COC(=O)[C@@H]1[C@@H](CO)[C@@H]2Cn3c(ccc(-c4cccnc4)c3=O)[C@H]1N2S(=O)(=O)c1ccccc1F,nt,14.3,nt,-20.9,-1.5,10.8
COc1ccc(-c2ccc3n(c2=O)C[C@H]2[C@H](CO)[C@@H](C(=O)O)[C@@H]3N2C(=O)c2ccccc2F)cc1,nt,-23.0,nt,-61.5,-1.0,4.5
COc1ccc(CC2C(=O)NC(C)C(=O)N(C)C3C(=O)N(C)C(Cc4ccc(O)c(c4)Oc4ccc(cc4)C3O)C(=O)NC(C)C(=O)NC(C)C(=O)N2C)cc1 (configuration not stated),-3.2,0.2,0.0,nt,-1.3,106.7*
CCOC(=O)[C@]12Cc3c(cc(OC)c(OC)c3OC)[C@H]1N(C1CCCCC1)C(=O)c1ccccc12,nt,-1.4,nt,20.3*,18.4,5.8
CCOC(=O)[C@]12Cc3ccc(C)cc3[C@H]1N(C1CCCCC1)C(=O)c1cc(OC)ccc12,nt,49.0,nt,2.9,-0.3,55.2*
C/C=C/c1ccc([C@H]2[C@@H](CO)N3CCCCN(C(=O)Cc4ccncc4)C[C@H]23)cc1,nt,-5.8,nt,4.8,3.6,?
CN(C)CC#Cc1ccc([C@@H]2[C@H]3CN(C(=O)Cc4ccccn4)CCCCN3[C@H]2CO)cc1,nt,19.9,nt,0.7,-1.4,30.2*
COC(=O)C1=C(c2ccc(F)cc2OCc2ccccc2)C[C@@H]2CC[C@H]1N2C(=O)N1CCCCC1,1.0,-3.0,-0.7,nt,nt,-11.4
COC(=O)C1=C(c2cccc(OCc3ccccc3)c2)C[C@@H]2CC[C@H]1N2C(=O)NCc1ccc(Cl)cc1,-2.8,-10.3,-1.5,-4.1,-2.2,24.6*
CC(Cc1ccccc1)NC(=O)Cc1ccc([N+](=O)[O-])cc1 (configuration not stated),30.0*,-6.6,0.7,-2.3,-1.9,-0.7
C=CCN1CC[C@]23c4c5ccc(O)c4OC2C(O)C=CC3[C@H]1C5 (some centres not stated),-0.4,2.9,-0.8,nt,1.1,130.9*
COc1ccc(CC(=O)N(CCN(C)C)CC2CCCN(Cc3ccccc3F)C2)cc1 (configuration not stated),nt,-14.7,-0.4,0.7,-2.8,26.6*
CN(C)CCN(CC1CCCN(Cc2ccccc2F)C1)C(=O)Cc1ccccc1F (configuration not stated),-0.8,-15.1,-0.2,-1.7,-2.9,10.3
CCOC(=O)[C@@H]1[C@@H]2NC(=O)N(C)[C@@]1(C)Oc1ccccc12,nt,1.5,nt,-3.0,0.1,8.3
CCOC(=O)[C@]12Cc3ccc(C)cc3[C@H]1N(C1CCCCC1)C(=O)c1ccccc12,nt,12.9,nt,-2.0,-5.4,3.5
COC(=O)C1=C(c2cc3ccccc3s2)C[C@@H]2CC[C@H]1N2C(=O)NCc1ccccc1,-3.6,2.4,-2.0,nt,nt,117.2*
COC(=O)C1=C(c2cc3ccccc3s2)C[C@@H]2CC[C@H]1N2C(=O)NCc1ccc(F)cc1,-6.7,-4.1,-0.4,nt,nt,-0.2
COC(=O)C1=C(c2cccc(OCc3ccccc3)c2)C[C@@H]2CC[C@H]1N2C(=O)NCCOc1ccccc1,-3.8,1.1,0.1,nt,-0.1,90.0*
COc1cccc(CC(=O)N(C)C2CCCN(Cc3ccccc3F)C2)c1 (configuration not stated),nt,-6.4,-1.9,18.3*,-0.7,?
CSc1ccc(CNC2CN3CCC2CC3)cc1 (configuration not stated),2.3,2.6,-1.7,28.8*,-1.3,1.9
Cc1c(P(=S)(c2ccccc2)c2ccccc2)[n+]2ccccc2n1C,nt,0.6,0.3,11.7,-4.4,73.0*!
O=C(O)[C@H]1[C@H](CO)[C@H]2Cn3c(ccc(-c4ccccc4)c3=O)[C@@H]1N2C(=O)C1CCCCC1,nt,-0.3,nt,-35.2,-1.3,11.7
O=C1CNC[C@H]2[C@@H](c3ccc(Br)cc3)[C@@H](CO)N12,nt,2.0,nt,-2.0,-3.0,-10.6
SMILES,CAL PDZ FP-1,S100A4 inh HTS,CAL PDZ FP-2,SIRT5 inh,ERAP1 HTS inh,DENV2 CPE rescue
O=C(Cc1ccncc1)N1CCCCN2[C@H](CO)[C@H](c3ccc(-c4ccncc4)cc3)[C@@H]2C1,nt,4.4,nt,-28.9,-2.6,5.7
COC(=O)[C@@H]1[C@@H](CO)[C@@H]2Cn3c(ccc(-c4ccc(F)cc4)c3=O)[C@H]1N2C(=O)c1ccccc1F,nt,-6.4,nt,-12.9,5.6,2.4
CCN1/C(=C/C=C/C2=[N+](CC)c3ccccc3C2(C)C)C(C)(C)c2ccccc21,nt,+,nt,2.6,21.6,-8.6
COC(=O)C1=C(c2cccc(OCc3ccccc3)c2)C[C@@H]2CC[C@H]1N2C(=O)NCCOc1ccccc1Cl,6.3,-0.2,-0.4,-2.2,0.1,3.2
CCOC(=O)[C@@H]1[C@@H]2NC(=S)N(C)[C@@]1(C)Oc1ccccc12,nt,-1.5,nt,-0.3,-0.7,14.5
CCN(CC)C(=O)c1ccc(NC(=O)COc2ccccc2F)cc1,nt,-2.0,-0.8,20.8*,-1.0,nt
CCOC(=O)[C@]12Cc3cc(C)ccc3[C@H]1N(C1CCCCC1)C(=O)c1ccccc12,nt,-0.1,nt,3.1,-6.9,?
COc1cc(/C=C2\C(=O)NC(=O)N(c3ccccc3)C2=O)c([N+](=O)[O-])cc1OC,-0.3,2.8,46.0*,-0.4,2.2,-7.1
CNC(C)Cc1ccccc1 (configuration not stated),3.7,2.3,-0.1,nt,-3.0,-10.1
CCn1c(O)c(C=NCc2cccs2)c(=O)[nH]c1=O,50.5*,nt,-0.1,nt,nt,nt
Cc1ccccc1N1C(=O)NC(=O)/C(=C\c2cnn(-c3ccccc3)c2)C1=O,-0.7,-5.6,0.0,19.7*,0.0,-5.4
COC(=O)C1=C(c2cccc(OCc3ccccc3)c2)C[C@@H]2CC[C@H]1N2C(=O)NCc1ccccc1,-1.0,9.2,-1.6,-2.1,1.1,2.3
CN1/C(=C\C=C2C(=O)NC(=O)NC2=O)C(C)(C)c2ccccc21,nt,45.1,-1.4,1.4,-0.7,-3.3
COc1ccc(-c2ccc([C@H]3[C@H](CO)N4CCCCN(C(=O)Cc5ccccc5)C[C@@H]34)cc2)cc1,nt,-1.5,nt,-1.7,3.0,-10.4
COC(=O)C1=C(c2ccc(F)cc2OCc2ccccc2)C[C@@H]2CC[C@H]1N2C(=O)N1CCC(O)(c2ccc(Cl)cc2)CC1,4.5,-3.6,0.6,nt,-0.1,76.5*
c1ccc(CNC2CN3CCC2CC3)cc1 (configuration not stated),1.5,-1.7,-0.3,nt,-0.1,-8.2
O=c1c2ccccc2[se]n1-c1ccccc1,-0.9,-5.3,-0.6,-2.9,75.4*,-6.6

# Bioassay records: PubChem, Broad Institute
